{"source": "ChEMBL document CHEMBL3868616", "about": "“Synthesis and biological evaluation of hesperetin derivatives as agents inducing apoptosis” (2017)", "key": {"[1]": {"test": "Anticlonogenic activity in human HCT116 cells after 6 days by crystal violet staining based assay", "type": "functional", "conditions": "HCT-116, 144 h", "how_it_was_run": "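HCT116 colon cancer cells, long-term clonogenic survival assay. Compound exposure for six days at 0, 5, 10 and 20 µM (results section also lists 40 µM). Colonies stained with 0.1% crystal violet and quantified by densitometry. GI50 computed from the concentration–response data.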"}, "[2]": {"target": "Mitogen-activated protein kinase 9 (Homo sapiens) (UniProt P45984)", "sequence (P45984 whole entry, looked up)": "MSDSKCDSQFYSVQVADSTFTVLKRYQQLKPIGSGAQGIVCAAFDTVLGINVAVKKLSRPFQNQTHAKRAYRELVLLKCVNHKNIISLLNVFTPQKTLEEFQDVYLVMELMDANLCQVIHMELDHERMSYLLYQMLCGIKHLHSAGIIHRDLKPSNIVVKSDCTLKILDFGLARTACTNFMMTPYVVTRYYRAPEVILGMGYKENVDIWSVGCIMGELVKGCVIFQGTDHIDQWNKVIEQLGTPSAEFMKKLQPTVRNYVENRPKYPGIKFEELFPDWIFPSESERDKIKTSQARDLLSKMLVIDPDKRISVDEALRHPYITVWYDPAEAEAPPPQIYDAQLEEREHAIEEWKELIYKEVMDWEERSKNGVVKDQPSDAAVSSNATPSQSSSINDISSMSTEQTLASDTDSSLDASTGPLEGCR", "test": "Increase in JNK2 phosphorylation at Thr183/Tyr185 residues in human HCT116 cells at 50 to 200 uM measured up to 12 hrs by Western blot analysis", "type": "cell-based", "conditions": "HCT-116", "how_it_was_run": "(§1)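 HCT116 cells exposed to 0, 50, 100 or 200 µM for 1 and 12 h. Whole-cell lysates immunoblotted with an antibody specific for phospho-JNK1/2 (Thr183/Tyr185), with GAPDH as the internal loading control.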"}, "[3]": {"tested_on": "HCT-116", "test": "Induction of apoptosis in human HCT116 cells assessed as increase in PARP cleavage at 50 uM measured up to 24 hrs by immuno blot analysis", "type": "functional, cell-based", "how_it_was_run": "(§2)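 HCT116 cells exposed to 50 µM for 0, 12 and 24 h. Total cell lysates immunoblotted with antibodies against cleaved caspase-9, cleaved caspase-3 and PARP.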"}, "[4]": {"tested_on": "HCT-116", "test": "Induction of apoptosis in human HCT116 cells assessed as necrotic cells at 50 uM after 24 hrs by FITC-annexin V/propidium iodide staining based fluorescence assay (reference value: 2%)", "type": "functional"}, "[5]": {"tested_on": "HCT-116", "test": "Induction of apoptosis in human HCT116 cells assessed as early apoptotic cells at 50 uM after 24 hrs by FITC-annexin V/propidium iodide staining based fluorescence assay (reference value: 6%)", "type": "functional"}, "[6]": {"tested_on": "HCT-116", "test": "Induction of apoptosis in human HCT116 cells assessed as increase in caspase-9 cleavage at 50 uM by immuno blot analysis", "type": "functional, cell-based", "conditions": "TDE = time-dependent effect", "how_it_was_run": "as §2"}, "[7]": {"tested_on": "HCT-116", "test": "Induction of apoptosis in human HCT116 cells assessed as late apoptotic cells at 50 uM after 24 hrs by FITC-annexin V/propidium iodide staining based fluorescence assay (reference value: 3%)", "type": "functional"}, "[8]": {"target": "Mitogen-activated protein kinase 8 (Homo sapiens) (UniProt P45983)", "sequence (P45983 whole entry)": "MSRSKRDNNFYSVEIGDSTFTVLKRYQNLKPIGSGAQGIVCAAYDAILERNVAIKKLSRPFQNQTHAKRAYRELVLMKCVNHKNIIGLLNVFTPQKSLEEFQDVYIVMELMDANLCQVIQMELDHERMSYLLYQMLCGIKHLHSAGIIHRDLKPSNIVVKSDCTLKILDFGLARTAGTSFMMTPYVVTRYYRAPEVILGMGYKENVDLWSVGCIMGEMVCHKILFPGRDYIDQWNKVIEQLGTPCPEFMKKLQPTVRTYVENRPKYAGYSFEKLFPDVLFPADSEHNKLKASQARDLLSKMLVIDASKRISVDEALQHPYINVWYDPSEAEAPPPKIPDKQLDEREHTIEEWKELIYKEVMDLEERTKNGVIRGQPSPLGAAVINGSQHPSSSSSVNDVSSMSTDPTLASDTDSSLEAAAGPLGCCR", "test": "Increase in JNK1 phosphorylation at Thr183/Tyr185 residues in human HCT116 cells at 50 to 200 uM measured up to 1 hr by Western blot analysis", "type": "cell-based", "conditions": "HCT-116", "how_it_was_run": "as §1"}, "[9]": {"test": "Cytotoxicity against human HCT116 cells assessed as decrease in cell viability at 80 uM after 24 hrs by CCK-8 assay", "type": "functional, HCT-116", "how_it_was_run": "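HCT116 cells seeded at 5 × 10^3 per well and treated 24 h at 10, 20, 40, 80 and 100 µM. Viability read with CCK-8 as absorbance at 450 nm. Compared with vehicle by one-way ANOVA followed by Sidak's multiple comparisons test.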"}, "[10]": {"tested_on": "HCT-116", "test": "Induction of apoptosis in human HCT116 cells assessed as viable cells at 50 uM after 24 hrs by FITC-annexin V/propidium iodide staining based fluorescence assay (reference value: 90%)", "type": "functional", "conditions": "HCT-116, 24 h, read-out: Activity"}, "[11]": {"tested_on": "HCT-116", "test": "Induction of apoptosis in human HCT116 cells assessed as increase in caspase-3 cleavage at 50 uM by immuno blot analysis", "type": "functional, cell-based", "conditions": "TDE = time-dependent effect", "how_it_was_run": "as §2"}, "[12]": {"target": "Mitogen-activated protein kinase 8 (Homo sapiens) (UniProt P45983)", "test": "Increase in JNK1 phosphorylation at Thr183/Tyr185 residues in human HCT116 cells at 50 to 200 uM measured up to 12 hrs by Western blot analysis", "type": "cell-based", "conditions": "HCT-116", "how_it_was_run": "as §1"}, "[13]": {"target": "Mitogen-activated protein kinase 9 (Homo sapiens) (UniProt P45984)", "test": "Increase in JNK2 phosphorylation at Thr183/Tyr185 residues in human HCT116 cells at 50 to 200 uM measured up to 1 hr by Western blot analysis", "type": "cell-based", "conditions": "HCT-116", "how_it_was_run": "as §1"}, "[14]": {"target": "Mitogen-activated protein kinase 9 (Homo sapiens) (UniProt P45984)", "test": "Increase in JNK2 phosphorylation at Thr183/Tyr185 residues in human HCT116 cells at 50 to 200 uM after 12 hrs by Western blot analysis", "type": "cell-based", "conditions": "HCT-116", "how_it_was_run": "as §1"}, "[15]": {"target": "Mitogen-activated protein kinase 8 (Homo sapiens) (UniProt P45983)", "test": "Increase in JNK1 phosphorylation at Thr183/Tyr185 residues in human HCT116 cells at 50 to 200 uM after 12 hrs by Western blot analysis", "type": "cell-based", "conditions": "HCT-116", "how_it_was_run": "as §1"}}, "note": "Calls of active or inactive are those of the source. No cut-off for these calls is given here.", "data": [{"smiles": "CCCC(=O)Oc1cc(O)c2c(c1)O[C@H](c1ccc(OC)c(OC(=O)CCC)c1)CC2=O", "values": [{"measurement": "GI50", "setting": "[1]", "result": 13.2, "unit": "µM"}]}, {"smiles": "COc1ccc([C@@H]2CC(=O)c3c(O)cc(OC(=O)c4ccccc4C)cc3O2)cc1OC(=O)c1ccccc1C", "values": [{"measurement": "GI50", "setting": "[1]", "result": 48.7, "unit": "µM"}]}, {"smiles": "COc1ccc([C@@H]2CC(=O)c3c(O)cc(OC(=O)C(C)(C)C)cc3O2)cc1O", "values": [{"measurement": "GI50", "setting": "[1]", "result": 31.5, "unit": "µM"}]}, {"smiles": "COc1ccc([C@@H]2CC(=O)c3c(O)cc(OC(=O)Cc4ccccc4)cc3O2)cc1OC(=O)Cc1ccccc1", "values": [{"measurement": "GI50", "setting": "[1]", "result": 63.9, "unit": "µM"}]}, {"smiles": "COc1ccc([C@@H]2CC(=O)c3c(O)cc(OC(=O)c4ccccc4)cc3O2)cc1OC(=O)c1ccccc1", "values": [{"measurement": "GI50", "setting": "[1]", "result": 46, "unit": "µM"}]}, {"smiles": "C/C=C/C(=O)Oc1cc(O)c2c(c1)O[C@H](c1ccc(OC)c(O)c1)CC2=O", "values": [{"measurement": "GI50", "setting": "[1]", "result": 16.9, "unit": "µM"}]}, {"smiles": "COc1ccc([C@@H]2CC(=O)c3c(O)cc(OC(=O)c4ccccc4C)cc3O2)cc1O", "values": [{"measurement": "GI50", "setting": "[1]", "result": 22.9, "unit": "µM"}]}, {"smiles": "COc1ccc(C(=O)Oc2cc(O)c3c(c2)O[C@H](c2ccc(OC)c(OC(=O)c4ccc(OC)cc4)c2)CC3=O)cc1", "values": [{"measurement": "GI50", "setting": "[1]", "result": 35.7, "unit": "µM"}]}, {"smiles": "CCCC(=O)Oc1cc(O)c2c(c1)O[C@H](c1ccc(OC)c(O)c1)CC2=O", "values": [{"measurement": "Activity", "setting": "[2]", "result": "Active"}, {"measurement": "Activity", "setting": "[3]", "result": "Active"}, {"measurement": "Activity", "setting": "[4]", "result": 0, "unit": "%"}, {"measurement": "Activity", "setting": "[5]", "result": 39, "unit": "%"}, {"measurement": "GI50", "setting": "[1]", "result": 12, "unit": "µM"}, {"measurement": "Activity", "setting": "[6]", "result": "Tde"}, {"measurement": "Activity", "setting": "[7]", "result": 5, "unit": "%"}, {"measurement": "Activity", "setting": "[8]", "result": "Active"}, {"measurement": "Activity", "setting": "[9]", "result": 50, "unit": "%"}, {"measurement": "viability at 50 µM", "setting": "[10]", "result": 55, "unit": "%"}, {"measurement": "Activity", "setting": "[11]", "result": "Tde"}, {"measurement": "Activity", "setting": "[12]", "result": "Active"}, {"measurement": "Activity", "setting": "[13]", "result": "Active"}]}, {"smiles": "COc1ccc([C@@H]2CC(=O)c3c(O)cc(O)cc3O2)cc1O", "note": "[HESPERETIN]", "values": [{"measurement": "Activity", "setting": "[4]", "result": 0, "unit": "%"}, {"measurement": "Activity", "setting": "[5]", "result": 9, "unit": "%"}, {"measurement": "GI50", "setting": "[1]", "result": 36.1, "unit": "µM"}, {"measurement": "Activity", "setting": "[7]", "result": 2, "unit": "%"}, {"measurement": "Activity", "setting": "[9]", "result": 15, "unit": "%"}, {"measurement": "viability at 50 µM", "setting": "[10]", "result": 88, "unit": "%"}, {"measurement": "Activity", "setting": "[14]", "result": "Active"}, {"measurement": "Activity", "setting": "[15]", "result": "Active"}]}, {"smiles": "COc1ccc([C@@H]2CC(=O)c3c(O)cc(OC(=O)c4ccc(C)cc4)cc3O2)cc1OC(=O)c1ccc(C)cc1", "values": [{"measurement": "GI50", "setting": "[1]", "result": 71.7, "unit": "µM"}]}, {"smiles": "COc1ccc([C@@H]2CC(=O)c3c(O)cc(OC(=O)c4ccccc4)cc3O2)cc1O", "values": [{"measurement": "GI50", "setting": "[1]", "result": 16.5, "unit": "µM"}]}, {"smiles": "COc1ccc([C@@H]2CC(=O)c3c(O)cc(OC(=O)/C=C/c4ccccc4)cc3O2)cc1OC(=O)/C=C/c1ccccc1", "values": [{"measurement": "GI50", "setting": "[1]", "result": 21, "unit": "µM"}]}]}
